In ChEMBL document CHEMBL2203006, “Design, synthesis and pharmacological evaluation of 4-(piperazin-1-yl methyl)-N₁-arylsulfonyl indole derivatives as 5-HT₆ receptor ligands” (Bioorg Med Chem Lett, 2012):
Active and inactive are the calls of the source. No cut-off for these calls is given here.

How the values were obtained:
[1] = AUCt in Wistar rat at 10 mg/kg, po; type: ADME, organism-based; design: dose 10 mg/kg, route oral; settings: plasma
Method in brief: (§1)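 Fasted male Wistar rats were dosed orally at 10 mg/kg in water for injection (10 mL/kg). Parameters come from the plasma concentration-time profile.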

[2] = Oral bioavailability in Wistar rat at 10 mg/kg; type: ADME, organism-based; settings: in vivo; method in brief: as §1
[3] = Tmax in Wistar rat at 10 mg/kg, po; type: ADME, organism-based; design: dose 10 mg/kg, route oral; settings: in vivo; method in brief: as §1
[4] = Cmax in Wistar rat at 10 mg/kg, po; type: ADME, organism-based; design: dose 10 mg/kg, route oral; settings: in vivo; method in brief: as §1
[5] = Clearance in Wistar rat at 5 to 10 mg/kg, iv; type: ADME, organism-based; design: dose 5-10 mg/kg, route intravenous; settings: in vivo
Method in brief: (§2)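 Fasted male Wistar rats were dosed intravenously in water for injection at 2 mL/kg. Parameters come from the plasma profile.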

[6] = Apparent volume of distribution in Wistar rat at 5 to 10 mg/kg, iv; type: ADME, organism-based; design: dose 5-10 mg/kg, route intravenous; settings: in vivo, read-out: Vz; method in brief: as §2
[7] = Half life in Wistar rat at 5 to 10 mg/kg, iv; type: ADME, organism-based; design: dose 5-10 mg/kg, route intravenous; settings: in vivo; method in brief: as §2
[8] = Drug metabolism in Wistar rat liver microsomes at 2.5 uM after 0.5 hrs; type: ADME, Microsome; settings: read-out: Drug metabolism
[9] = Drug metabolism in human liver microsomes at 2.5 uM after 0.5 hrs; type: ADME, Microsome; settings: read-out: Drug metabolism
Cytochrome P450 2D6 = Cytochrome P450 2D6 (Homo sapiens, UniProt P10635); experiment: Inhibition of CYP2D6 in human liver microsomes using dextromethorphan as substrate after 10 mins in presence of NADPH; type: ADME, Microsome
Cytochrome P450 3A4 = Cytochrome P450 3A4 (Homo sapiens, UniProt P08684); experiment: Inhibition of CYP3A4 in human liver microsomes using midazolam as substrate after 5 mins in presence of NADPH; type: ADME, Microsome
hERG (KCNH2) = hERG (KCNH2) (Homo sapiens, UniProt Q12809); experiment: Inhibition of human ERG at 1 uM by radioligand displacement assay
Chain of hERG (KCNH2) (Q12809 whole entry): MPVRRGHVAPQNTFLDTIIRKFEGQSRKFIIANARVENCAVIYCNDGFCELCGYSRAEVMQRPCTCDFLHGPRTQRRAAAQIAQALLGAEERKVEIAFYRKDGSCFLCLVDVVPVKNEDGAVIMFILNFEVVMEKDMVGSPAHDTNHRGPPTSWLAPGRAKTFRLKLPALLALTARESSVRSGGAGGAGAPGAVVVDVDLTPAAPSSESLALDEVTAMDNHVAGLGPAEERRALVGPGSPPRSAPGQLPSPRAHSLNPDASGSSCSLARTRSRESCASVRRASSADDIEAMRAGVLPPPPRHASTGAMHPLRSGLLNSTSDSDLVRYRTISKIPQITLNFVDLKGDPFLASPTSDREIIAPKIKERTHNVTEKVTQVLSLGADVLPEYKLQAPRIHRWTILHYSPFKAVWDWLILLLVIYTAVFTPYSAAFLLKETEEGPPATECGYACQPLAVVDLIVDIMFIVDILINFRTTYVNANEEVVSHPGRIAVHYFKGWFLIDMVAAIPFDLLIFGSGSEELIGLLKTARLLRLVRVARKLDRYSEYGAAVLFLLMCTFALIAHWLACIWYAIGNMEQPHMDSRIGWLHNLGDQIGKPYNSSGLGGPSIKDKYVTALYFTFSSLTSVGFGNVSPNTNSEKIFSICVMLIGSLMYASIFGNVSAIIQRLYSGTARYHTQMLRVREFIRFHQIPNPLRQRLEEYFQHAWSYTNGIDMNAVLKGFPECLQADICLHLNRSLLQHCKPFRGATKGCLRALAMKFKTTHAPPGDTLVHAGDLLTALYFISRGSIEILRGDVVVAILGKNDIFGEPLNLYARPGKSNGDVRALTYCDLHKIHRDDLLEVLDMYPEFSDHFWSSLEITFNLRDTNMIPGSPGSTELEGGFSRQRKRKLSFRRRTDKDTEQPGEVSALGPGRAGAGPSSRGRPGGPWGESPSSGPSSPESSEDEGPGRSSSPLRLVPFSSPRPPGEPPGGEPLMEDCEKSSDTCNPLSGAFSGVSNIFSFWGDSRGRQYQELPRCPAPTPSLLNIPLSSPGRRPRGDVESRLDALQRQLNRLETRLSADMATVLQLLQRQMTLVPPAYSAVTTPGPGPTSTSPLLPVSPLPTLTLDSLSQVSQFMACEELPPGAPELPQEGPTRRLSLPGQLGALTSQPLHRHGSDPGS
Method in brief: (§3)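 Single-concentration screen at 1 µM. Percent inhibition was measured by competitive displacement of each target's radioligand.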

[10] = biological target: Sodium-dependent serotonin transporter (Homo sapiens) (UniProt P31645); experiment: Inhibition of SERT at 1 uM by radioligand displacement assay; method in brief: as §3
Chain of Sodium-dependent serotonin transporter (Homo sapiens) (P31645 whole entry, looked up): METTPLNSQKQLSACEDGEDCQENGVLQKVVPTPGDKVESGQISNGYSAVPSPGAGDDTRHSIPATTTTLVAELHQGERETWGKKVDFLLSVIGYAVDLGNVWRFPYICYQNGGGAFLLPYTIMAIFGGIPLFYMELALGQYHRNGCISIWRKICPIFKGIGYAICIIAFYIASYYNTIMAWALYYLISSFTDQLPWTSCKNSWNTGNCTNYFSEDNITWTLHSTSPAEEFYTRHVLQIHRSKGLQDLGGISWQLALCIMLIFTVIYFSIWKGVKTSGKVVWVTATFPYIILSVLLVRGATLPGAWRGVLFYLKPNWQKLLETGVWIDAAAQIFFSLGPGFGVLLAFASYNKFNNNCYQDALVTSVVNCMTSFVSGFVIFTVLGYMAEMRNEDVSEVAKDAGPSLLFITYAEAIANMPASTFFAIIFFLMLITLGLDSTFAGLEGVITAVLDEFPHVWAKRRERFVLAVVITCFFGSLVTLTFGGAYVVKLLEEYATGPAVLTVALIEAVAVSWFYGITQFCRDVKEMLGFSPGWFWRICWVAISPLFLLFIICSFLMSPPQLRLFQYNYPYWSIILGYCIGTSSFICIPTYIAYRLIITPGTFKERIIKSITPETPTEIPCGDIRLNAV

[11] = biological target: Histamine H1 receptor (Homo sapiens) (UniProt P35367); experiment: Inhibition of histamine H1 receptor at 1 uM by radioligand displacement assay; method in brief: as §3
Chain of Histamine H1 receptor (Homo sapiens) (P35367 whole entry): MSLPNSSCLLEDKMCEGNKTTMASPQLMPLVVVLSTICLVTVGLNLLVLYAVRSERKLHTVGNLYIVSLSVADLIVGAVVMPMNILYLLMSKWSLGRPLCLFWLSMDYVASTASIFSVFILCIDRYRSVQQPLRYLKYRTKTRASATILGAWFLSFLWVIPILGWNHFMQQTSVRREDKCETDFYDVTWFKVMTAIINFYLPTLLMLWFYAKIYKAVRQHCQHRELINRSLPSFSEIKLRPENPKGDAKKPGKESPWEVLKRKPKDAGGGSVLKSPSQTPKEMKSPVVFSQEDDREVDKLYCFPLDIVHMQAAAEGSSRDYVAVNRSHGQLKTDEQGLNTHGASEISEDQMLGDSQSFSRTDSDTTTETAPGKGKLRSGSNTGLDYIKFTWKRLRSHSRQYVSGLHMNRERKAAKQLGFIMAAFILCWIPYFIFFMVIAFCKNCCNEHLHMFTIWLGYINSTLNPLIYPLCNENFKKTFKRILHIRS

[12] = biological target: Sodium-dependent noradrenaline transporter (Homo sapiens) (UniProt P23975); experiment: Inhibition of NET at 1 uM by radioligand displacement assay; method in brief: as §3
Chain of Sodium-dependent noradrenaline transporter (Homo sapiens) (P23975 whole entry): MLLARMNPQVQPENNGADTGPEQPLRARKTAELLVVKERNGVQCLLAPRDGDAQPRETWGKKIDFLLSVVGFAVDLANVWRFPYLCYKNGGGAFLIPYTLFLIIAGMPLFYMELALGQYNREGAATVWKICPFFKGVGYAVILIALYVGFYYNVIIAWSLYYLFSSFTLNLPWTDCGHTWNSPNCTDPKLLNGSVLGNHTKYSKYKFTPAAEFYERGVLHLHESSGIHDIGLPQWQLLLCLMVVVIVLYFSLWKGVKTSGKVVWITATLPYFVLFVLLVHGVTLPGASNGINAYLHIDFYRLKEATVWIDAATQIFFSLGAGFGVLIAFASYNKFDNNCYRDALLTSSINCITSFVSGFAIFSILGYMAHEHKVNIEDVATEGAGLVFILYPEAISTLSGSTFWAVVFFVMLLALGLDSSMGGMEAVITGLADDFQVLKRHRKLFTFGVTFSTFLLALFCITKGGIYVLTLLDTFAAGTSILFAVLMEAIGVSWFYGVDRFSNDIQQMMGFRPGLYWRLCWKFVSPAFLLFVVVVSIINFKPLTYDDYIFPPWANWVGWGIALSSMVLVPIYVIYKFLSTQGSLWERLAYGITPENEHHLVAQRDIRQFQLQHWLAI

[13] = biological target: D(3) dopamine receptor (Homo sapiens) (UniProt P35462); experiment: Inhibition of dopamine D3 receptor at 1 uM by radioligand displacement assay; method in brief: as §3
[14] = biological target: Sodium-dependent dopamine transporter (Homo sapiens) (UniProt Q01959); experiment: Inhibition of DAT at 1 uM by radioligand displacement assay; method in brief: as §3
Chain of Sodium-dependent dopamine transporter (Homo sapiens) (Q01959 whole entry): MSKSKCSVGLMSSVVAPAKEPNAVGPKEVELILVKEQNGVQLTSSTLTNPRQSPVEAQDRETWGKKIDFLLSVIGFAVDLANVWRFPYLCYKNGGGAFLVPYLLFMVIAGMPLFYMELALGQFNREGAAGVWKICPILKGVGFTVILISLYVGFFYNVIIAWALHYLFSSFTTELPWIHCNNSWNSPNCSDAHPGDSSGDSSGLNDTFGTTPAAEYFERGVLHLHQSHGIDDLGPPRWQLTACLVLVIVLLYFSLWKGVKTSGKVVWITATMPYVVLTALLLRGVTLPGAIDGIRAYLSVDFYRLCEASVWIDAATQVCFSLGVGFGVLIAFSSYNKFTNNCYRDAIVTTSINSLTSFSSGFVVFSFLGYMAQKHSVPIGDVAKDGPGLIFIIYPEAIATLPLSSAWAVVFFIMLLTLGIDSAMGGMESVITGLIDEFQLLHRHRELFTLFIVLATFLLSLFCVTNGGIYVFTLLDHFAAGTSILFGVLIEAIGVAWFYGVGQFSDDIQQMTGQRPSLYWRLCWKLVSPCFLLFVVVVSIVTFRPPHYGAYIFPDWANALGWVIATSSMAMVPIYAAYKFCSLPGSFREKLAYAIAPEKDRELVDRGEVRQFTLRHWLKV

[15] = biological target: D(2) dopamine receptor (Homo sapiens) (UniProt P14416); experiment: Inhibition of dopamine D2 receptor at 1 uM by radioligand displacement assay; method in brief: as §3
Chain of D(2) dopamine receptor (Homo sapiens) (P14416 whole entry): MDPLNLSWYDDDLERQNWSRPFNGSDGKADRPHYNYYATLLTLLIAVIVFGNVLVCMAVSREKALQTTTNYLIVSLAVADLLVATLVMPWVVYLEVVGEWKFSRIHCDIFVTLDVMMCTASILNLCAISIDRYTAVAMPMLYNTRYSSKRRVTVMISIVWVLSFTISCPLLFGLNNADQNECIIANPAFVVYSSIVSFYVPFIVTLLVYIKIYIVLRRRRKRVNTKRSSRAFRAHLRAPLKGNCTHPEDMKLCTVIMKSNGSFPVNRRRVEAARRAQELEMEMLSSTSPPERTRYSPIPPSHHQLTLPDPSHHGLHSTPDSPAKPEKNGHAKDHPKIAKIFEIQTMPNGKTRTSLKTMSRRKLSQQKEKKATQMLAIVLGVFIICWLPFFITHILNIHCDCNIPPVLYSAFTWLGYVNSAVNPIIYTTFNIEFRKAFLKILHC

[16] = biological target: T1, 5-hydroxytryptamine receptor 3A (Homo sapiens) (UniProt P46098); experiment: Inhibition of 5HT3 receptor at 1 uM by radioligand displacement assay; method in brief: as §3
T1 sequence (whole entry): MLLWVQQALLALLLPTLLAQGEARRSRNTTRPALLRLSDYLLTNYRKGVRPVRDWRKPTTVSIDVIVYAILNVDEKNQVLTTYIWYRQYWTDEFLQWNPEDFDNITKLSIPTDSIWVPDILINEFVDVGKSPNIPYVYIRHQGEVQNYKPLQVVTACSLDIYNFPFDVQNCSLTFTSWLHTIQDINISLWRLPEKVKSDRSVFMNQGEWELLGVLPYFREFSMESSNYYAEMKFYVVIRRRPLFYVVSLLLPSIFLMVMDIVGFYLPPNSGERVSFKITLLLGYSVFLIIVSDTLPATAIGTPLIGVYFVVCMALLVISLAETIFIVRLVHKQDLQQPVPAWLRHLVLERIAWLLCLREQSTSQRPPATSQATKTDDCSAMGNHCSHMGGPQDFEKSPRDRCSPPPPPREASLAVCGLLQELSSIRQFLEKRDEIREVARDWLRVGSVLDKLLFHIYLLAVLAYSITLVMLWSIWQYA

[17] = biological target: 5-hydroxytryptamine receptor 2A (Homo sapiens) (UniProt P28223); experiment: Inhibition of 5HT2A receptor at 1 uM by radioligand displacement assay; method in brief: as §3
Chain of 5-hydroxytryptamine receptor 2A (Homo sapiens) (P28223 whole entry): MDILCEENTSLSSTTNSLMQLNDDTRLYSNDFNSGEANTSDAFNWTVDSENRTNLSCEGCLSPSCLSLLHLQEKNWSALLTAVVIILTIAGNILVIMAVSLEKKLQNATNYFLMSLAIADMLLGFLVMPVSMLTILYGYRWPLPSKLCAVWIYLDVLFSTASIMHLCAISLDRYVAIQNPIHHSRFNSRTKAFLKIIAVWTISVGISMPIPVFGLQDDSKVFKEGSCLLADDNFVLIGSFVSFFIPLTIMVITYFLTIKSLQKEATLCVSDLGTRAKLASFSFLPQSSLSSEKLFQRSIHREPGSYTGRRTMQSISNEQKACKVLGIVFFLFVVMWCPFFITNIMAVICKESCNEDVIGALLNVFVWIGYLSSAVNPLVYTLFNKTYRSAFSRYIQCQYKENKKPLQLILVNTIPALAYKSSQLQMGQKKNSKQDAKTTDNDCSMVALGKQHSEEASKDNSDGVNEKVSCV

[18] = biological target: T2, 5-hydroxytryptamine receptor 6 (Homo sapiens, UniProt P50406); experiment: Antagonist activity at recombinant human 5HT6 receptor expressed in CHO cells assessed as inhibition of 5HT-stimulated cAMP accumulation after 4 hrs by luciferase reporter gene assay relative to control; type: functional, cell-based
T2 sequence (P50406 whole entry): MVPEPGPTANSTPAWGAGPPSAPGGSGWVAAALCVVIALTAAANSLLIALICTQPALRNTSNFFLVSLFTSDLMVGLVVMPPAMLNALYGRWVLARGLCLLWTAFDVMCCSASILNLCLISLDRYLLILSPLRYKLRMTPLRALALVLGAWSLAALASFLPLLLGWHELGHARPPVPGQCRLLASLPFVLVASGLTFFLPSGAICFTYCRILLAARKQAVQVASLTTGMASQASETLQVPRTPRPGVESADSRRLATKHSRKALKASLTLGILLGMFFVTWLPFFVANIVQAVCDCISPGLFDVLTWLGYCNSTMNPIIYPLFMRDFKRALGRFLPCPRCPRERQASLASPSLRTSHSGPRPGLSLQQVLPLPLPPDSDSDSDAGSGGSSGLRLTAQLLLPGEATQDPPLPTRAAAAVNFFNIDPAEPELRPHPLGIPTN

[19] = biological target: T2, 5-hydroxytryptamine receptor 6; experiment: Antagonist activity at recombinant human 5HT6 receptor expressed in CHO cells assessed as inhibition of 5HT-stimulated cAMP accumulation after 4 hrs by luciferase reporter gene assay; type: functional, cell-based
Method in brief: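 Functional antagonism measured in a non-radioactive CHO cell-based assay as inhibition of 5-HT-stimulated cAMP accumulation. IC50 was derived from this inhibition, and Kb values were determined in the same cell-based format. IC50 and Kb are each the mean of two experiments.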

[20] = biological target: T2, 5-hydroxytryptamine receptor 6; experiment: Displacement of [3H]-LSD from cloned human 5HT6 receptor expressed in HEK293 cells; type: cell-based
Method in brief: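 Human recombinant 5-HT6 receptor expressed in HEK293 cells. Radioligand [3H]-LSD (60–80 Ci/mmol) at 1.5 nM final. Methiothepin mesylate defined non-specific binding and served as reference. Ki values are the average of duplicate determinations, run under a contract lab's standard protocol.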

[21] = biological target: T3, Alpha-1B adrenergic receptor (Homo sapiens) (UniProt P35368); experiment: Inhibition of adrenergic alpha1B receptor at 1 uM by radioligand displacement assay; method in brief: as §3
T3 sequence (whole entry): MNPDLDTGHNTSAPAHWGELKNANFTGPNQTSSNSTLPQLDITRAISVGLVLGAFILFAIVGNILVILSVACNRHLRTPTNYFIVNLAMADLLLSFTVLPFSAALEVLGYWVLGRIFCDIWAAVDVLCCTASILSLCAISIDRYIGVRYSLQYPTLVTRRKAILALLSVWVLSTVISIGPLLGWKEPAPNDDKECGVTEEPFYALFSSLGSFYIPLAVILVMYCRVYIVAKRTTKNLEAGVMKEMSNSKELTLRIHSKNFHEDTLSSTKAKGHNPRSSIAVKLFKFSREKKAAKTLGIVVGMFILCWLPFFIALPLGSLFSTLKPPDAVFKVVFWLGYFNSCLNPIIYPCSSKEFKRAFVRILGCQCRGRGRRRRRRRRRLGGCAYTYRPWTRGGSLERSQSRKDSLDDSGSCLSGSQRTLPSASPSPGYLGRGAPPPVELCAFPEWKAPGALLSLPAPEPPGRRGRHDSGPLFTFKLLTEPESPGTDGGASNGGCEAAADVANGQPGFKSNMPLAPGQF

[22] = Half life in Wistar rat at 10 mg/kg, po; type: ADME, organism-based; design: dose 10 mg/kg, route oral; settings: in vivo; method in brief: as §1
Rattus norvegicus = experiment: Cognitive enhancing effect in Wistar rat assessed as reversal of time delay-induced memory deficit at 10 mg/kg, po after 60 mins by object recognition test; type: functional, organism-based; design: dose 10 mg/kg
Method in brief: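 Object recognition task in rats. Drug or vehicle (PEG 400 50% v/v, 1 mL/kg) was given orally 60 min before testing, at 10 mg/kg. n = 6–9 per group.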

[23] = Ratio of drug level in brain to plasma at steady state in Wistar rat at 10 mg/kg, po after 1 hr; type: ADME, organism-based; design: dose 10 mg/kg, route oral; settings: read-out: BPR

Row | AUC(0-t) [1] | bioavailability [2] | Tmax [3] | Cmax [4] | clearance [5] | Vd [6] | half-life [7] | metabolised at 0.5 h, 2.5 µM [8] | metabolised at 0.5 h, 2.5 µM [9] | IC50 (Cytochrome P450 2D6) | inhibition [10] | inhibition [11] | inhibition [12] | inhibition [13] | inhibition [14] | inhibition [15] | inhibition [16] | inhibition [17] | inhibition [21] | SMILES | inhibition at 1 µM (hERG (KCNH2)) | further results
1 | 23 ng·h/mL | 2% | 1.08 h | 7.6 ng/mL | 152 mL/min/kg | 19.4 L/kg | 1.53 h | 100% | 47% | 16800 nM | 2.85% | 10.1% | 10.2% | 22.6% | 3.92% | 7.26% | 6.73% | 10.9% | 0.99% | CN1CCN(Cc2cccc3c2ccn3S(=O)(=O)c2ccccc2)CC1 | 21.1% | IC50 (Cytochrome P450 3A4): 30500 nM; Imax [18]: 99%; IC50 [19]: 234 nM; Kb [19]: 1.02 nM; Ki [20]: 3.24 nM
2 | – | – | – | – | – | – | – | – | – | – | 8.47% | 9.82% | 6.28% | 8.31% | 5.23% | 12.8% | 18% | 18.7% | 1.13% | O=S(=O)(c1ccccc1Br)n1ccc2c(CN3CCNCC3)cccc21 | 24.5% | Ki [20]: 2.82 nM
3 | 217 ng·h/mL | 29% | 1.83 h | 60 ng/mL | 220 mL/min/kg | 32.6 L/kg | 1.76 h | 100% | 90% | 19500 nM | 4.62% | 9.48% | 10.8% | 27.8% | 3.66% | 11.1% | 18.8% | 24% | 2.26% | CN1CCN(Cc2cccc3c2ccn3S(=O)(=O)c2ccccc2Br)CC1 | 15.8% | half-life [22]: 3.17 h; Activity (Rattus norvegicus): Active; Kp at 1 h [23]: 20.3; Imax [18]: 100%; IC50 [19]: 135 nM; Kb [19]: 0.59 nM
4 | – | – | – | – | – | – | – | – | – | – | 1.51% | 9.33% | 13.5% | 28.5% | 20.4% | 12.9% | 19.9% | 17.7% | 0.78% | CN1CCN(Cc2cccc3c2c(Cl)cn3S(=O)(=O)c2cccc(Cl)c2)CC1 | 20.2% | –
5 | – | – | – | – | – | – | – | – | – | – | 5.27% | 2.38% | 6.78% | 35.7% | 3.53% | 5.01% | 8.93% | 19.3% | 2.17% | CN1CCN(Cc2cccc3c2c(Br)cn3S(=O)(=O)c2ccccc2)CC1 | 23% | –
